Compound activity deposited in PubChem BioAssay by several laboratories.
An excerpt weighted towards active compounds, which were near 2% of everything screened.
PABP polyA inh – PABP-poly(A) binding inhibition; PABP-poly(A) RNA binding, fluorescence polarization; inhibition, % at 35 µM; AID 2014; 1% of 290,000 active;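 note: calls also rest on retests at 20 µM and on dose response follow-up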
Target sequence (P11940 whole entry, looked up): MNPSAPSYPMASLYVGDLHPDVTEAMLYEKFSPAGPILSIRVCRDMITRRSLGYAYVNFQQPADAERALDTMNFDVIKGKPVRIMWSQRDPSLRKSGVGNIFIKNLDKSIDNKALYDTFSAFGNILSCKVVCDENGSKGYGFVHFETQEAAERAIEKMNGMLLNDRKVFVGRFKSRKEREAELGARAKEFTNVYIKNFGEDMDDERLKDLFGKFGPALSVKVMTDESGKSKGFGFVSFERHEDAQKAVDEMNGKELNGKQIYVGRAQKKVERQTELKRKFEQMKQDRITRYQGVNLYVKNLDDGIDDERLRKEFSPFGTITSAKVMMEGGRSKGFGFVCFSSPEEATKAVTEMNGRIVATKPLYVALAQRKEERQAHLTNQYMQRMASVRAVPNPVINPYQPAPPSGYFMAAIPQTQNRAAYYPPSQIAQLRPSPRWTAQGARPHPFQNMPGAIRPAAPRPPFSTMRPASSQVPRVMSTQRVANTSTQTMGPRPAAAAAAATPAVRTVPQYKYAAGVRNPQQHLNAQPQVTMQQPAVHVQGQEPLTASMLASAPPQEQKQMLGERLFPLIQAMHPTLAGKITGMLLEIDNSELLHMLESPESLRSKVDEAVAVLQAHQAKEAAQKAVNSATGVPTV
DNA FID counter – displaces DNA intercalator in HCV helicase counter-screen. AID 1845. inhibition, % at 7.9 µM. 0.17% of 290,000 active. DNA fluorescent intercalator displacement, fluorescence; in the data active = inhibition above about 37%;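 note: 0% = vehicle and 100% = reference compound; higher means more ethidium bromide displaced from hairpin DNA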
core dimer inh – HCV core protein dimerization inhibition. inhibition, % at 5 µM. TR-FRET GST/Flag-core106 dimerization, 1536-well. 0.33% of 300,000 active;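 active = inhibition above the mean of all tested compounds plus 3 SD, set per screening campaign, cut at about 45% in these data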
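assay system = GST-tagged and Flag-tagged HCV core protein residues 1-106 | controls = unlabelled core106 and no-GST-core106 wells | incubation = compound-protein-antibody incubation 4 h at 22.5 °C | probe or stimulus = Eu donor and XL665 acceptor anti-tag antibodies | read-out = % inhibition based on acceptor/donor emission ratio | signal = TR-FRET 671 and 617 nm emission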
NS3 helicase inh – blocks Hepatitis C virus NS3 helicase unwinding | inhibition, % at 10.9 µM | 0.56% of 290,000 active | NS3 helicase DNA unwinding, Cy5 molecular beacon fluorescence;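 active = inhibition above the mean of all tested compounds plus 3 SD, set per campaign, cut at about 35% in these data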;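 note: 0% = DMSO wells and 100% = thioflavine S control wells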
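System: Hepatitis C virus NS3 helicase domain fragment enzyme | Reagent: Annealed dual-labelled DNA beacon duplex, ATP-started | Compound dosing: 10.9 µM single point, 0.8% DMSO | Incubation: 1 h reaction at 25 °C, ATP-initiated | Technique: Cy5 fluorescence | Evaluation: Percent inhibition from t60/t0 fluorescence ratio | Benchmarks: Low DMSO, high thioflavine S at 110 µM | Replication: Singlicate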
MLLE-PAM2 inh – inhibitors of microRNA-mediated deadenylation, human PABP1 MLLE binding | AID 588489 | inhibition, % at 20 µM | GST-MLLE / FITC-PAM2 fluorescence polarization | P11940 | 0.36% of 360,000 active; in the data active = inhibition above about 35%, passing the limit was not always enough;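 note: plate controls were DMSO wells with GST-MLLE for no effect and wells lacking GST-MLLE protein for full effect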
eIF4H FP inh – inhibitors of RNA binding by human eIF4H; AID 2012; Q15056; inhibition, % at 35 µM; eIF4H fluorescence polarization binding assay; 0.94% of 290,000 active;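 note: calls also rest on retests at 20 µM and on dose response follow-up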
The depositor's hits bear a star; ? = inconclusive; / = no result given. Unless noted, the rule behind the calls is not given here.

SMILES | PABP polyA inh | DNA FID counter | core dimer inh | NS3 helicase inh | MLLE-PAM2 inh | eIF4H FP inh
CCCCNC(=O)C(NC(=O)c1cccc2ccccc12)C(=O)c1ccccc1 (centres undefined) | / | / | / | / | -3 | /
OCCN1CCN(c2nc(-c3ccccc3O)nc3ccccc23)CC1 | -6 | 26 | 2 | -34 | 4 | -7
CCOc1ccc(-c2c(C(=O)N/N=C/c3c[nH]c4ccccc34)nnn2-c2nonc2N)cc1 | -2 | 0 | 11 | -33 | 1 | -3
CC(C)NS(=O)(=O)c1ccc(NC(=S)NC(=O)c2ccc(-c3ccccc3)cc2)cc1 | -2 | -2 | 6 | 7 | 41* | 0
CC(=O)Nc1ccc(Nc2nc(-c3cc4ccccc4oc3=O)cs2)cc1 | 12 | -3 | / | 5 | -60 | -6
C[C@H]1CN([C@@H](C)CO)C(=O)CCCn2nncc2CO[C@H]1CN(C)C(=O)Nc1cccc(Oc2ccccn2)c1 | / | / | / | / | 5 | /
Nc1cc2c(cc1[N+](=O)[O-])OCO2 | 41* | 2 | 41 | 9 | 2 | 84
O=C(CSc1nc(O)c(Cc2ccccc2)c(=O)[nH]1)Nc1nnc(SCc2ccccc2)s1 | -3 | -6 | 3 | 8 | 37* | 1
CCOC(=O)N1CCC(NC(=O)c2ccc3c(c2)N(CC)CCS3)CC1 | / | -8 | -8 | -8 | 38* | /
Cc1cc(C)cc(-n2c(N)c(C(=O)Nc3c(C)n(C)n(-c4ccccc4)c3=O)c3nc4ccccc4nc32)c1 | -8 | -10 | 3 | 13 | 10 | 5
c1ccc(-[n+]2nc(Nc3cccc4ccccc34)sc2-c2c3ccccc3cc3ccccc23)cc1 | / | / | 60* | / | -25 | /
Cc1ccc(C)c(S(=O)(=O)Nc2ccc3oc(C)c(C(=O)O)c3c2)c1 | 75* | -26 | 14 | 9 | 4 | 87*
COc1ccc(C2C(C(=O)c3ccco3)=C(O)C(=O)N2c2nnc(C)s2)cc1OC (centres undefined) | ? | -7 | 4 | 5 | 44* | ?
c1coc(-c2nn3c(Cn4nnc5ccccc54)nnc3s2)c1 | -11 | -3 | -6 | -1 | 38* | 5
CCN(CC)S(=O)(=O)c1cc(NC(=O)Cc2ccc(S(=O)(=O)N3CCOCC3)s2)ccc1Cl | / | / | / | / | 8 | /
Nn1c(SCC(=O)NCCC2=CCCCC2)nnc1-c1cccnc1 | / | / | / | / | -26 | /
CC(C)n1c(SCC(=O)Nc2nncs2)nnc1-c1ccco1 | 41* | -17 | 1 | 19 | / | 72*
CCCc1nc2sc3ccccc3c(=O)c2c(=O)n1Cc1ccccc1 | / | / | / | / | 11 | /
Cc1cc(C)c(-c2csc(NC(=O)C3=NN(c4ccccc4)C(=O)CC3)n2)c(C)c1 | -23 | -19 | 46* | 9 | -17 | -6
COc1cc(-c2ccc3cc(OC)c(OC)c(OC)c3c2)cc(OC)c1OC | / | / | / | / | 5 | /
